{"data": "Assay results of several laboratories", "organism": "Severe acute respiratory syndrome coronavirus 2", "note": "Compare with care: the assays were run in different laboratories."}
{"SMILES": "CCC(CC)COC(=O)[C@H](C)N[P@](=O)(OC[C@H]1O[C@@](C#N)(c2ccc3c(N)ncnn23)[C@H](O)[C@@H]1O)Oc1ccccc1", "test": "viral replication", "test system": "Vero", "conditions": "10 nM", "endpoint": "inhibition", "result": "53.8%"}
{"SMILES": "CC(C)=CCc1c(O)ccc(C(=O)/C=C/c2ccc(O)cc2)c1O", "test": "cytopathic effect, inhibitor", "test system": "Vero C1008", "conditions": "12.5 µM", "endpoint": "inhibition", "result": "0%"}
{"SMILES": "CCN(CC)CCCC(C)Nc1ccnc2cc(Cl)ccc12 (stereo not shown)", "test": "viral replication, inhibitor", "test system": "Vero C1008", "endpoint": "IC50", "result": "1580 nM"}
{"SMILES": "Cc1cc(NC(=O)c2cc3c(=O)n4cccc(C)c4nc3n2C)ccc1Br", "test": "viral replication", "test system": "Vero", "conditions": "0.1 µM", "endpoint": "inhibition", "result": "37.8%"}
{"SMILES": "C=C[C@@](C)(/C=C/c1ccc(O)cc1)CCC=C(C)C", "test": "cytopathic effect", "test system": "Vero C1008", "conditions": "12.5 µM", "endpoint": "inhibition", "result": "0%"}
{"SMILES": "CCc1ccc(NC(=O)c2cc3c(=O)n4ccccc4nc3n2C)cc1", "test": "viral replication", "test system": "Vero", "conditions": "10 nM", "endpoint": "inhibition", "result": "6.1%"}
{"SMILES": "COc1cc2c(cc1OC)CN(CCc1ccc(NC(=O)c3cc(OC)c(OC)cc3NC(=O)c3cnc4ccccc4c3)cc1)CC2", "test": "viral replication, inhibitor", "test system": "A549-ACE2", "endpoint": "IC50", "result": "1480 nM"}
{"SMILES": "CCC(CC)COC(=O)[C@H](C)N[P@](=O)(OC[C@H]1O[C@@](C#N)(c2ccc3c(N)ncnn23)[C@H](O)[C@@H]1O)Oc1ccccc1", "test": "viral replication, inhibitor", "test system": "Vero C1008", "endpoint": "EC50", "result": "< 100000 nM"}
{"SMILES": "[2H]C([2H])([2H])n1cc2cc(/N=c3\\[nH]c(=O)n(Cc4ncn(C)n4)c(=O)n3Cc3cc(F)c(F)cc3F)c(Cl)cc2n1", "test": "viral replication, inhibitor, qPCR", "conditions": "48 h", "endpoint": "EC50", "result": "18 nM"}
{"SMILES": "O=C(Nc1ccccc1F)c1cc2c(=O)n3ccccc3nc2n1Cc1ccccc1", "test": "viral replication", "test system": "Vero", "conditions": "1 nM", "endpoint": "inhibition", "result": "12.3%"}
{"SMILES": "COc1ccc(C[C@@H]2c3cc(Oc4cc(C[C@@H]5c6cc(O)c(OC)cc6CCN5C)ccc4O)c(OC)cc3CCN2C)cc1", "test": "cytopathic effect, inhibitor", "test system": "Vero C1008", "conditions": "50 µM", "endpoint": "inhibition", "result": "66.7%"}
{"SMILES": "CN[C@@H](C)C(=O)N[C@H]1CN(C(=O)CC(C)C)CC[C@H]2CC[C@@H](C(=O)NC(c3ccccc3)c3ccccc3)N2C1=O", "test": "viral replication, inhibitor", "test system": "Vero C1008", "conditions": "1 µM", "endpoint": "inhibition", "result": "54%"}
{"SMILES": "Cn1c(C(=O)Nc2ccc3c(c2)OCCO3)cc2c(=O)n3ccccc3nc21", "test": "viral replication", "test system": "Vero", "conditions": "0.1 µM", "endpoint": "inhibition", "result": "37.7%"}
{"SMILES": "O=C(/C=C/c1ccc(O)c(O)c1/C=C/c1ccc(O)c(O)c1)O[C@H](Cc1ccc(O)c(O)c1)C(=O)O", "test": "cytopathic effect, inhibitor", "test system": "Vero C1008", "conditions": "0.7812 µM", "endpoint": "inhibition", "result": "0%"}
{"SMILES": "CN1CCN(CCCN2c3ccccc3Sc3ccc(C(F)(F)F)cc32)CC1", "test": "viral replication, inhibitor", "test system": "A549-ACE2", "endpoint": "IC50", "result": "2190 nM"}
{"SMILES": "CCC(CC)COC(=O)[C@H](C)N[P@](=O)(OC[C@H]1O[C@@](C#N)(c2ccc3c(N)ncnn23)[C@H](O)[C@@H]1O)Oc1ccccc1", "test": "viral replication, inhibitor, qPCR", "test system": "Vero C1008", "conditions": "48 h", "endpoint": "EC90", "result": "7050 nM"}
{"SMILES": "Cc1ccc(NC(=O)c2cc3c(=O)n4cccc(C)c4nc3n2C)cc1Cl", "test": "viral replication", "test system": "Vero", "conditions": "10 nM", "endpoint": "inhibition", "result": "25.8%"}
{"SMILES": "CCCCCCCCCCCCCCCCOCCCOP(=O)(O)OC[C@H]1O[C@@](C#N)(c2ccc3c(N)ncnn23)[C@H](O)[C@@H]1O", "test": "viral replication, inhibitor, qPCR", "test system": "Vero C1008", "conditions": "48 h", "endpoint": "EC90", "result": "730 nM"}
{"SMILES": "CCCCCN(C(=O)NC)c1ccc2nc(CCCC)n(Cc3ccc(NC(=O)c4c(Cl)ccc(Cl)c4C(=O)O)cc3)c2c1", "test": "viral replication, inhibitor", "test system": "Vero C1008", "conditions": "1 µM", "endpoint": "inhibition", "result": "44.5%"}
